Hck Nef HTS: human Hck-Nef kinase inhibition; P08631; Recombinant Hck-YEEI plus Nef, Z-Lyte FRET kinase assay; inhibition, % at 20 µM; 220,000 tested, 0.68% active; AID 463187;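 active = Hck-Nef kinase inhibition above about 50%, limit read from the data; inactive = inhibition below that limit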
Target sequence (P08631 whole entry, looked up): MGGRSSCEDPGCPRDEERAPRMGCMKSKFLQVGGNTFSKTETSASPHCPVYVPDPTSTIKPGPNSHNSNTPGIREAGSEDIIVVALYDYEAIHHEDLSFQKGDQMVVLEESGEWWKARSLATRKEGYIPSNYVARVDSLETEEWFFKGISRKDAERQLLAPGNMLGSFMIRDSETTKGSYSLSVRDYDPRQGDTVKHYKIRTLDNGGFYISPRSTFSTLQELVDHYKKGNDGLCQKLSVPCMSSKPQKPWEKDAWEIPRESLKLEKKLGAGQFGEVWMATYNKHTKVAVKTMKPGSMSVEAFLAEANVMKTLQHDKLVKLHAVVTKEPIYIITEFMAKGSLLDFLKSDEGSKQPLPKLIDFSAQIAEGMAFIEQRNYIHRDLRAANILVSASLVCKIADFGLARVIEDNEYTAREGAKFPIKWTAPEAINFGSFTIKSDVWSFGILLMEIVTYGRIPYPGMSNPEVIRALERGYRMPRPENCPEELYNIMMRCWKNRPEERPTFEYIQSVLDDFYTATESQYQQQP
Runt-CBFb FRET: Runt domain-CBFb interaction inhibition | Q01196+Q13951 | Cerulean-Runt/Venus-CBFb FRET ratio 530/480, 1 h | inhibition, % at 20 µM | 220,000 tested, 0.46% active | AID 1496;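 active = inhibition over about 50% at 20 µM in the single-dose screen, limit read from the data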
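Assay system: Cerulean-Runt domain / Medium: Tris 50 mM pH 7.5, KCl, K2SO4, 0.01% BSA / Timing: protein complex preformed 1 h, compound exposure 1 h, room temperature, dark / Measured by: FRET, excitation 422 nm, emission at 530 and 480 nm / Evaluation: loss of energy transfer signal / Control set: 5 µM unlabeled CBFb as full-inhibition high control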
Runt-SMMHC FRET: inhibitors of human RUNX1 Runt domain binding to CBFb-SMMHC; Q01196+Q13951; Cerulean-Runt/Venus-CBFb-SMMHC FRET ratio 530/480, 1 h; inhibition, % at 20 µM; 220,000 tested, 0.74% active; AID 1434;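 active = mean inhibition across duplicate retests at 20 µM reaching about 50%, limit read from the data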;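 also: inhibitors lower the FRET ratio by blocking Runt binding to CBFb-SMMHC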
RanGTP-Impb inh: disruptors of Ran-importin-beta complex formation – biochemical, FRET, CFP-Ran, YFP-importin-beta, homogeneous, primary screen; inhibition, % (test concentration not listed); 300,000 tested, 1.1% active; cell-free CFP-Ran/YFP-importin-beta FRET ratio; AID 2216;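 active = more than half of the replicate wells show a fall in the fluorescence ratio signal beyond about 16%, limit read from the data, passing the limit was not always enough; inconclusive = exactly half of the replicate wells pass the set limit; inactive = fewer than half of replicates pass the limit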
Hck Nef conf: Hck-Nef kinase inhibition, confirmation; shares compounds with Hck Nef HTS; Recombinant Hck-YEEI:Nef, Z-Lyte FRET kinase assay; calls only at 10 µM; 1,300 tested, 28% active; AID 463188;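 active = average inhibition of at least 50%, with Z-scores no higher than 3 in both the phospho-tyrosine peptide and fluorescence counterscreens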
Numbers stand for hits. A selection: hits, their analogues and other compounds. The true share with any hit is near 1.9%.

Screening Cc1ccc(C(=O)Cn2nnc(-c3cccs3)n2)cc1 returned Hck Nef HTS inactive, Runt-CBFb FRET inactive, Runt-SMMHC FRET inactive and RanGTP-Impb inh inactive.
CCOc1cc(/C=C2\N=C(SCC)SC2=O)cc([N+](=O)[O-])c1OC(C)=O was read as Hck Nef HTS 94.7, Runt-CBFb FRET inactive, Runt-SMMHC FRET inactive, RanGTP-Impb inh inactive and Hck Nef conf active.
`CCOc1ccc(C(=O)Nc2ccccc2N2CCN(C(=O)c3ccccc3)CC2)cc1[N+](=O)[O-]` gave RanGTP-Impb inh inactive.
`O=C(/C=C/c1cccc(Cl)c1)NCc1cccs1` gave Hck Nef HTS inactive, Runt-CBFb FRET inactive, Runt-SMMHC FRET inactive and RanGTP-Impb inh inactive.
`O=C(CCc1nnc2n(Cc3ccccc3)c(=O)c3ccccc3n12)NCCN1CCOCC1` gave RanGTP-Impb inh inactive.
`CCOc1ccccc1CN1CCN(C2CCSCC2)CC1CCO` (stereo unspecified) gave Hck Nef HTS inactive, Runt-CBFb FRET inactive, Runt-SMMHC FRET inactive and RanGTP-Impb inh inactive.
Screening CNc1nc(-c2cccs2)cc(C(F)(F)F)c1C#N returned Hck Nef HTS 104, Runt-CBFb FRET inactive, Runt-SMMHC FRET 88, RanGTP-Impb inh 109 and Hck Nef conf inactive.
Screening CC1=C(C#N)C(=O)NC(=O)/C1=C\c1ccc(-c2ccc(C)cc2[N+](=O)[O-])o1 returned Hck Nef HTS 99.8, Runt-CBFb FRET inactive, Runt-SMMHC FRET inactive, RanGTP-Impb inh inactive and Hck Nef conf active.
For COC(=O)c1cc(C(=O)c2cc(Cl)ccc2O)coc1=N the results were Hck Nef HTS inactive, Runt-CBFb FRET inactive, Runt-SMMHC FRET inactive and RanGTP-Impb inh inactive.
For CC(=O)N1CCc2c(sc(NC(=O)c3cccc(N4C(=O)CCC4=O)c3)c2C(N)=O)C1 the results were RanGTP-Impb inh inactive.
Screening CC(=O)Nc1ccc(S(=O)(=O)N2CCN(Cc3csc(C)n3)CC2)cc1 returned RanGTP-Impb inh inactive.
Nc1c(C(=O)N/N=C/c2ccccc2)cnn1-c1ccccc1 was read as Hck Nef HTS 67.9, Runt-CBFb FRET inactive, Runt-SMMHC FRET inactive, RanGTP-Impb inh inactive and Hck Nef conf inactive.
COc1ccc(CCc2nnc(NS(C)(=O)=O)s2)cc1 was read as RanGTP-Impb inh 27.4.
For CC(/C=N/NC(=O)c1cccs1)=C\c1ccco1 the results were Hck Nef HTS inactive, Runt-CBFb FRET inactive, Runt-SMMHC FRET inactive and RanGTP-Impb inh 20.
COc1ccc(NS(=O)(=O)c2cccc(C(=O)NCc3cccnc3)c2)cc1 was read as RanGTP-Impb inh inactive.
For O=C(O)CCCN1C(=O)/C(=C/C=C/c2ccco2)SC1=S the results were Hck Nef HTS 83.5, Runt-CBFb FRET inactive, Runt-SMMHC FRET inactive, RanGTP-Impb inh inactive and Hck Nef conf inactive.
Screening Cc1ccccc1-c1ccc(/C=C2/SC(N3CCOCC3)=NC2=O)o1 returned Hck Nef HTS inactive, Runt-CBFb FRET inactive, Runt-SMMHC FRET inactive and RanGTP-Impb inh 20.2.
Cc1cc2oc(=O)cc(CSc3nc(N)cc(N)n3)c2cc1C(C)C was read as Hck Nef HTS inactive, Runt-CBFb FRET inactive, Runt-SMMHC FRET inactive and RanGTP-Impb inh inconclusive.
`N#CC1=C(N)C(C#N)(C#N)C(c2cccnc2)C2CN(C(=O)OCc3ccccc3)CC=C12` (stereo unspecified) gave Hck Nef HTS inactive, Runt-CBFb FRET inactive, Runt-SMMHC FRET inactive and RanGTP-Impb inh inactive.
For O=C(Cn1nc(C(=O)O)c2ccccc2c1=O)Nc1nc(-c2ccccc2)cs1 the results were Hck Nef HTS 52, Runt-CBFb FRET inactive, Runt-SMMHC FRET inactive, RanGTP-Impb inh inactive and Hck Nef conf inactive.
Screening COc1ccc(C2C3=C(CC(C)(C)CC3=O)N(C)C3=C2C(=O)CC(C)(C)C3)cc1 returned Hck Nef HTS 51, Runt-CBFb FRET inactive, Runt-SMMHC FRET 86, RanGTP-Impb inh 137 and Hck Nef conf inactive.
For COCc1cc(C)nc(OCC(=O)N/N=C/c2ccc(-c3cc([N+](=O)[O-])ccc3Cl)o2)c1C#N the results were Hck Nef HTS 93.2, Runt-SMMHC FRET inactive, RanGTP-Impb inh inactive and Hck Nef conf inactive.
For O=C(CN1CC[n+]2c(-c3cccs3)csc21)c1ccc(-c2ccccc2)cc1 the results were Hck Nef HTS 143, Runt-CBFb FRET inactive, Runt-SMMHC FRET inactive, RanGTP-Impb inh inactive and Hck Nef conf active.
For COc1ccc(CCNC(=O)c2cc3c(=O)n4ccccc4nc3n(Cc3ccco3)c2=N)cc1OC the results were RanGTP-Impb inh inactive.
For CCOC(=O)c1cnc2c(-c3ccc(F)cc3)cnn2c1C(F)(F)F the results were Hck Nef HTS 81.9, Runt-CBFb FRET inactive, Runt-SMMHC FRET inactive and Hck Nef conf inactive.
COc1ccc(C(=O)N/C(=C\c2ccc3c(c2)OCO3)C(=O)Nc2ccc(C(=O)O)cc2)cc1 was read as Hck Nef HTS 54.3, Runt-CBFb FRET inactive, Runt-SMMHC FRET inactive, RanGTP-Impb inh inactive and Hck Nef conf inactive.
For Nc1[nH]nc2nc(N3CCOCC3)nc(-c3ccccc3)c12 the results were Hck Nef HTS 67.4, Runt-CBFb FRET inactive, Runt-SMMHC FRET inactive, RanGTP-Impb inh inactive and Hck Nef conf active.
`CCN1CCN(C(=O)CS(=O)(=O)Cc2nc(-c3ccc(C)cc3)oc2C)CC1` gave Hck Nef HTS inactive, Runt-CBFb FRET inactive, Runt-SMMHC FRET inactive and RanGTP-Impb inh inactive.
For CCOC(=O)c1cc(C(=O)OCC)c2ccccn2c1=O the results were Hck Nef HTS 95.3, Runt-CBFb FRET 97.4, Runt-SMMHC FRET 60.5 and RanGTP-Impb inh 66.1.
`O=C(COC(=O)CCCN1C(=O)c2cccc3cccc(c23)C1=O)Nc1cccc(Br)c1` gave Hck Nef HTS inactive, Runt-CBFb FRET inactive, Runt-SMMHC FRET inactive and RanGTP-Impb inh inactive.
Screening OCC(Cc1ccccc1)NCc1ccccc1C(F)(F)F (stereo unspecified) returned Hck Nef HTS inactive, Runt-CBFb FRET inactive, Runt-SMMHC FRET inactive and RanGTP-Impb inh inconclusive.
`O=c1[nH]c(CSc2ncnc3sc(-c4ccccc4)cc23)nc2ccccc12` gave Hck Nef HTS 54.2, Runt-CBFb FRET inactive, Runt-SMMHC FRET inactive, RanGTP-Impb inh inactive and Hck Nef conf inactive.
Screening COc1cccc2cc(C(=O)NCC3CCCO3)c(=O)oc12 (stereo unspecified) returned Hck Nef HTS inactive, Runt-CBFb FRET inactive, Runt-SMMHC FRET inactive and RanGTP-Impb inh inactive.
CCCCCc1nnc(NC(=O)NS(=O)(=O)c2ccc(C)cc2)s1 was read as RanGTP-Impb inh inactive.
`CC(=O)Nc1ccc(S(=O)(=O)N2CCN(S(=O)(=O)N3CCC(C)CC3)CC2)cc1` gave RanGTP-Impb inh inactive.
Screening CC1(C)OC(=O)C(=Cc2ccc(-c3ccc(Cl)c(C(=O)O)c3)o2)C(=O)O1 returned Hck Nef HTS 77.3, Runt-CBFb FRET inactive, Runt-SMMHC FRET inactive, RanGTP-Impb inh inactive and Hck Nef conf inactive.
